In ChEMBL document CHEMBL4725488, “Dual-Stage Picolinic Acid-Derived Inhibitors of Toxoplasma gondii” (ACS Med Chem Lett, 2020):
Values after ≈ are worked out from the molar mass of the structure shown. Active and inactive are the calls of the source. The calls are words filed in the database; no cut-off is given here.

What was measured:
[1] = (§1) Cytotoxicity against HFF cells assessed as reduction in cell viability incubated for 72 hrs by Cell titer assay; format: cell-based; conditions: human, HFF cells
In short: (§2)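 Uninfected HFF cells exposed to compounds for 72 h. CC50 is the concentration that cuts cell viability by 50%. At least triplicate (n ≥ 3) unless noted, some in duplicate.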

[2] = Selectivity index, ratio of CC50 for human HFF cells to EC50 for Toxoplasma gondii ME49 bradyzoite infected in human HFF cells; format: toxicity, cell-based
In short: (§3)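 Selectivity index computed as CC50 in uninfected HFF cells (72 h exposure) divided by EC50 for the bradyzoite or tachyzoite growth assay run in the same HFF line.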

[3] = system: Toxoplasma gondii; experiment: Antiparasitic activity against Toxoplasma gondii ME49 bradyzoite infected in human HFF-1 cells assessed as inhibition of parasitic growth preincubated for 48 hrs followed by [5,6-3H]uracil addition and measured after 24 hrs by liquid scintillation counting analysis; format: functional, organism-based
In short: (§4)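 HFF host cells harbouring tachyzoites, or bradyzoites differentiated in vitro by base-mediated maturation, were exposed to compounds in dose–response format. EC50 was the concentration inhibiting 50% of parasites. Tested at least in triplicate (n ≥ 3) unless noted, some in duplicate (n = 2).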

[4] = Selectivity index, ratio of CC50 for human HFF cells to EC50 for Toxoplasma gondii ME49 tachyzoites infected in human HFF cells; format: toxicity, cell-based; in short: as §3
[5] = system: Toxoplasma gondii; experiment: Antiparasitic activity against Toxoplasma gondii ME49 tachyzoites infected in human HFF-1 cells assessed as inhibition of parasitic growth preincubated for 48 hrs followed by [5,6-3H]uracil addition and measured after 24 hrs by liquid scintillation counting analysis; format: functional, organism-based; in short: as §4
[6] = Protein binding in male Balb/c mouse at 15 mg/kg, ip; format: ADME, organism-based; conditions: plasma, read-out: PB (converted)
[7] = Lipophilicity log D of compound at pH 7.4; format: physicochemical; conditions: buffer
In short: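 LogD at pH 7.4, determined experimentally.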

[8] = Concentration at 2 hrs in male Balb/c mouse brain at 15 mg/kg, ip; conditions: in vivo
[9] = Kinetic aqueous solubility of the compound in pH 7.4; format: physicochemical; conditions: buffer, read-out: Kinetic_solubility
In short: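 Kinetic aqueous solubility measured at pH 7.4.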

[10] = system: HFF; experiment: as §1; format: cell-based; conditions: human, hff, 72 h; in short: as §2
[11] = Ratio of AUC in brain to plasma in male Balb/c mouse at 15 mg/kg, ip; format: ADME, organism-based; conditions: read-out: BPR
In short: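 Male BALB/c mice given a single 15 mg/kg ip injection as a clear solution of the sodium salt. Plasma sampled at 30 min and 2 h after dosing, brain at 2 h. Terminal mean AUC to 2 h determined for plasma (ng/mL) and brain (ng/g). Brain-to-plasma ratio taken from these AUCs.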

[12] = Stability in CD-1 mouse liver microsomes assessed as parent compound remaining measured after 60 mins by LC-MS method; format: ADME, Microsome; conditions: for Stabilty: mouse, microsomes, 1 h; for remaining at 1 h: CD-1, mouse, liver microsomes, read-out: Stabilty
In short: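 Mouse microsomes, reported as percent parent compound remaining after 1 h.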

[13] = Plasma concentration at 2 hrs in male Balb/c mouse plasma at 15 mg/kg, ip; conditions: in vivo
[14] = Stability in CD-1 mouse plasma assessed as parent compound remaining measured after 60 mins by LC-MS/MS method; format: ADME, cell-free; conditions: for remaining at 1 h: CD-1, mouse, read-out: Stabilty
In short: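 Mouse plasma, reported as percent parent compound remaining after 1 h.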

[15] = Permeability of compound by PAMPA-BBB assay; format: ADME; conditions: read-out: permeability
In short: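 Blood–brain barrier PAMPA, with permeability reported as Pe (10–6 cm/s).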

[16] = molecular target: T1, Hexokinase (Toxoplasma gondii) (UniProt Q969A8); experiment: Inhibition of hexokinase in Toxoplasma gondii ME49 infected human HFF cells assessed as 13C6-glucose-6-phosphate treated at 6 x EC50 4 hrs postinfection for 5 hrs media changed with [13C6]-glucose; format: cell-based
T1 sequence (whole entry): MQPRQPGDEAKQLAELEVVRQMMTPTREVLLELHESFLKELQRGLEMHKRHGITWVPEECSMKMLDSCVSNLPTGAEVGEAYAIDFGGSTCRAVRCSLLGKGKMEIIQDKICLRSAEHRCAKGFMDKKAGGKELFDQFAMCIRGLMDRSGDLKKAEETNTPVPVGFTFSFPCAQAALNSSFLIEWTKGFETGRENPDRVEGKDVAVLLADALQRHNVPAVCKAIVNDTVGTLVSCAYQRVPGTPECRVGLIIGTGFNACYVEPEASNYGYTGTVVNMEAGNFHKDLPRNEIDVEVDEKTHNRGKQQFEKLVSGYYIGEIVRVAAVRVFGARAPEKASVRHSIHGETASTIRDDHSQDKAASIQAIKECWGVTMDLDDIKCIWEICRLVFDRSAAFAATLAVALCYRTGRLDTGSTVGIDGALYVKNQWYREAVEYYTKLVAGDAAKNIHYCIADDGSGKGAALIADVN
In short: (§5)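 Infected HFF cells were treated 4 h postinfection with DMSO or compound (2 or 6 × EC50). After 5 h the medium was switched to glucose-free RPMI with 13C6-glucose and labelled for 10 min. Samples were rapidly quenched, processed and analysed by broad-spectrum mass spectrometry for 13C6-glucose-6-phosphate (hexokinase product) against DMSO.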

[17] = molecular target: T1, Hexokinase (Toxoplasma gondii); experiment: Inhibition of hexokinase in Toxoplasma gondii ME49 infected human HFF cells assessed as 13C6-glucose-6-phosphate treated at 2 x EC50 4 hrs postinfection for 5 hrs media changed with [13C6]-glucose; format: cell-based; in short: as §5
[18] = system: Toxoplasma gondii; experiment: Ex vivo inhibition of Toxoplasma gondii ME49 bradyzoite isolated from 30 days post infection brain of C57BL/6J mouse transferred to human HFF cells after 3 days using anti-BAG1 by fluorescence assay; format: functional; conditions: time 72.0 hrs
In short: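 Bradyzoites were harvested from brains of four infected mice 30+ days after infection, purified and transferred to HFF cells. Compound was added at 1, 3 or 6 × EC50 and incubated 3 days against a DMSO control. Monolayers were fixed, labelled with anti-BAG1 antibody against a bradyzoite-specific antigen, and imaged by fluorescence.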

[19] = HFF cells, read-out: Selectivity ratio

SMILES | CC50 at 72 h [1] [nM] | selectivity ratio [2, 19] | EC50 ([3]; Toxoplasma gondii, ME49, HFF-1) [nM] | selectivity ratio [4, 19] | EC50 ([5]; Toxoplasma gondii, ME49, HFF-1) [nM] | also measured
O=C(Nc1cc(Cl)cnc1C(=O)O)c1ccccc1 | > 50000 | > 11.2 | 4470 | > 20.7 | 2420 | 
CC(C)(C)c1ccc(C(=O)Nc2cc(Cl)cnc2C(=O)[O-])cc1.[Na+] |  |  |  |  |  | fraction unbound [6]: 0.005; logD [7]: 2.6; brain concentration at 2 h [8]: 816 ng/g; solubility kinetic [9]: 164 µM; CC50 [10]: 2100 nM; Kp [11]: 0.1; Stabilty [12]: 100%; plasma concentration at 2 h [13]: 7883 ng/mL; selectivity ratio [2]: 9.1; EC50 ([3]; hff-1): 230 nM; selectivity ratio [4]: 6.6; Stabilty ([14]; mouse, 1 h): 88.1%; EC50 ([5]; hff-1): 320 nM
CC(C)(C)c1ccc(C(=O)Nc2cccnc2C(=O)O)cc1 | 9000 | 4.2 | 2160 | 8.1 | 1110 | 
Cc1ccc(C(=O)Nc2cc(Cl)cnc2C(=O)O)cc1 | 18200 | 16.5 | 1100 | 12.3 | 1480 | 
COc1ccccc1C(=O)Nc1cc(Cl)cnc1C(=O)O | > 50000 | > 10.2 | 4900 | > 14.3 | 3500 | 
COc1cccc(C(=O)Nc2cc(Cl)cnc2C(=O)O)c1 | > 50000 | > 8.1 | 6200 | > 27.5 | 1820 | 
CC(C)(C)c1ccc(C(=O)Nc2cc(Cl)cnc2-c2nnn[nH]2)cc1 | 1200 | 0.5 | 2450 | 1.5 | 800 | 
COC(=O)c1ncc(Cl)cc1NC(=O)c1ccc(C(C)(C)C)cc1 | > 50000 | > 87.7 | 570 | > 116 | 430 | logD ([7]; read-out: logD): 5.3; solubility kinetic [9]: < 1.6 µM; remaining at 1 h [12]: 2.7%; remaining at 1 h [14]: 24.7%
CC(C)(C)c1ccc(C(=O)Nc2cc(Cl)c(Br)nc2C(=O)O)cc1 | > 50000 | > 12.2 | 4090 | > 13 | 3850 | 
CC(C)(C)c1ccc(C(=O)Nc2cc(Cl)cnc2C(N)=O)cc1 | > 50000 | > 50 | > 10000 |  | > 10000 | 
CC(C)(C)c1ccc(C(=O)Nc2cc(Cl)c(-c3ccccc3)nc2C(=O)O)cc1 | 48200 | 118 | 410 | 86.1 | 560 | logD ([7]; read-out: logD): 3.9; solubility kinetic [9]: 6.4 µM (≈ 2.62 µg/mL); Papp [15]: 5.4 ×10⁻⁶ cm/s; remaining at 1 h [12]: 85.1%; remaining at 1 h [14]: 97.1%
CC(C)(C)c1ccc(C(=O)Nc2cc(Cl)c(-c3ccccc3)cc2C(=O)O)cc1 | > 50000 |  | 990 |  | 460 | logD ([7]; read-out: logD): 5.4; solubility kinetic [9]: 2.7 µM (≈ 1.1 µg/mL); remaining at 1 h [12]: 69.2%; remaining at 1 h [14]: 100%
CC(C)(C)c1ccc(C(=O)Nc2cc(Cl)ncc2C(=O)O)cc1 | 23600 | > 10 | > 10000 |  | > 10000 | 
CC(C)(C)c1ccc(C(=O)Nc2cc(Cl)cnc2C(=O)O)cc1 [listing 1 of 2 here] |  |  |  |  |  | inhibition [16]: inactive; inhibition [17]: inactive; inhibition [18]: Active
CC(C)(C)c1ccc(C(=O)Nc2ccc(Br)nc2C(=O)O)cc1 | > 50000 | > 12.6 | 3960 | > 9.7 | 5140 | 
COC(=O)c1cnc(Cl)cc1NC(=O)c1ccc(C(C)(C)C)cc1 | > 50000 | > 10 | > 10000 | > 29.6 | 1690 | 
CC(C)(C)c1ccc(C(=O)Nc2cc(Cl)cnc2C(=O)O)cc1 [listing 2 of 2 here] | 2500 | 7.1 | 350 | 10.4 | 240 | logD ([7]; read-out: logD): 2.7; solubility kinetic [9]: 33 µM (≈ 11 µg/mL); Papp [15]: 6.9 ×10⁻⁶ cm/s; Stabilty [12]: 75.4%; remaining at 1 h [14]: 98.4%
COc1ccc(C(=O)Nc2cc(Cl)cnc2C(=O)O)cc1 | > 50000 |  | 2410 | > 7 | 7100 | selectivity ratio ([2]; HFF cells, read-out: Selectivity Index): > 20.7
